# From PubChem BioAssay
# hIAP inh: human IAP inhibition | purified IAP, CDP-Star luminescence, 30 min | inhibition, % at 10 µM | P09923 | AID 2544 | 330,000 tested, 0.12% active;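 active = inhibition reaching a set limit with compound at 10 µM in the primary screen, cut at about 35% in these data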;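 also: plate controls were DMSO wells with enzyme for no effect and no-enzyme buffer wells for full effect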
# Target sequence (P09923 whole entry, looked up): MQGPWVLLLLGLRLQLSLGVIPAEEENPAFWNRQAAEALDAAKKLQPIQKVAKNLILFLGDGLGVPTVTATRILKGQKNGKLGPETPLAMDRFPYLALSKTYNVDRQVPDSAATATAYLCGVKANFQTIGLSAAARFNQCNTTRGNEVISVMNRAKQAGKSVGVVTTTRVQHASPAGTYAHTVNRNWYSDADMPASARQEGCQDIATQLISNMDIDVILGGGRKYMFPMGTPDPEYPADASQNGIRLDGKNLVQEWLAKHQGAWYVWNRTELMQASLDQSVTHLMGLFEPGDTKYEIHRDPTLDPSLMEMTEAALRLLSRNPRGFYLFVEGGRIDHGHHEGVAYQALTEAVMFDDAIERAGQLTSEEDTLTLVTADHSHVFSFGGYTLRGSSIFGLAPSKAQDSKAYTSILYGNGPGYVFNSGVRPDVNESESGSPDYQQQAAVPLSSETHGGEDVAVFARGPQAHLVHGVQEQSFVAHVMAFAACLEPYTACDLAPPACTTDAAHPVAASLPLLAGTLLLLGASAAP
# hIAP act: human IAP activation; purified human IAP, CDP-Star luminescence, 30 min; stronger effect = higher value; 1 = vehicle-only enzyme, 0 = enzyme-free background; activation factor at 10 µM; 330,000 tested, 0.16% active;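 active = activation factor of the enzyme at least 2-fold when tested at 20 µM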
# mIAP act: mouse IAP activation. muIAP, CDP-Star luminescence, 30 min; stronger effect = higher value; 1 = vehicle-only enzyme signal, 0 = enzyme-free wells. activation factor at 10 µM. 330,000 tested, 0.24% active. AID 2805;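 active = activation factor of at least 2 at 20 µM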
#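 also added = chemiluminescent substrate CDP-Star | test system = mouse IAP enzyme | signal = chemiluminescence readout | compound = DMSO-dissolved test compounds | incubation = 30 min at room temperature | benchmarks = DMSO wells, no-enzyme wells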
# bIAP activator: increases bovine intestinal alkaline phosphatase activity; purified bovine IAP, CDP-star luminescence, 30 min; stronger effect = higher value; fold of DMSO-control signal, blank-subtracted; activation factor at 20 µM; 200,000 tested, 0.17% active; AID 1016;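 active = activation factor of 2 or more at 20 µM, a signal rise over negative controls twice the positive control's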
# mIAP inh: mouse IAP inhibition. purified mouse IAP, CDP-Star luminescence, 30 min. inhibition, % at 10 µM. 330,000 tested, 0.2% active. AID 2806;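 active = inhibition of at least 40% at 10 µM in the primary screen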;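 also: plate controls were DMSO with enzyme for no effect and no enzyme wells for full effect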
# bIAP inhibitor: intestinal alkaline phosphatase (bovine) inhibition | purified bovine IAP, CDP-star luminescence, 30 min | inhibition, % at 20 µM | 190,000 tested, under 10 active | AID 1019;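 active = over 50% inhibition of intestinal alkaline phosphatase at 20 µM in the single-dose screen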
#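 System: purified bovine intestinal alkaline phosphatase (IAP) enzyme; Input: IAP diluted 1/65,000,000 in the well; Measured by: CDP-star luminescence signal; Compound dosing: 20 µM single dose; Incubation: 30 min reaction at room temperature.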
# mIAP inh conf: mouse IAP inhibition confirmation | inhibition, % at 10 µM | AID 434971 | purified mouse IAP, CDP-Star luminescence, 30 min | shares compounds with mIAP inh | 11,000 tested, 4.7% active;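 active = inhibition of at least 40% at 10 µM in either of the two replicates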;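 also: plate controls were DMSO wells with enzyme for no effect and buffer wells lacking enzyme for full effect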
# Active calls of the source: *; i = inactive; . = no result shown. In the library only some 0.79% were active in any assay of this set; here they are far more common.
SMILES,hIAP inh,hIAP act,mIAP act,bIAP activator,mIAP inh,bIAP inhibitor,mIAP inh conf
COc1ccc(CCNC(=O)c2ccc(CNc3c(N4CCOCC4)c(=O)c3=O)cc2)cc1OC,6.8,0.932,0.96,1,4.0,1.2,.
COc1ccccc1/C=c1\sc2nc(-c3ccccc3OC)nn2c1=O,14.1,0.859,0.886,0.7,11.4,27.4,.
O=C(NCc1cccnc1)Nc1cccc(C(F)(F)F)c1,-19.8,1.2,1.08,.,-8.4,.,.
COc1ccc(N=C2NC(=O)/C(=C\C=C\c3ccco3)S2)cc1,6.1,0.939,0.646,0.9,35.4,14.2,.
C=CCNC(=S)NNC(=O)c1ccco1,-37.2,1.37,0.901,1.3,9.9,-25.6,.
O=C(CCN1C(=O)/C(=C/c2ccco2)SC1=S)Nc1ccc(O)cc1C(=O)O,-3.3,1.03,0.313,.,68.7*,.,78.3*
NC(=O)c1sc2nc(-c3ccco3)ccc2c1N,-5.0,1.05,0.561,0.9,43.9*,5.8,52.0*
CCOC(=O)Cc1nnc2c(Nc3ccc(Cl)cc3)nc3nonc3n12,17.5,0.825,0.748,0.9,25.2,5.3,37.0*
C#CCOCCOCCOCCNc1nc(N2CCN(C(=O)CCCCCCCCCCNC(=O)[C@H](CO)n3cc(CCCSC)nn3)CC2)nc(N2CCN(C(=O)CCCCCCCCCCNC(=O)[C@H](CCCCN)n3cc(CCO)nn3)CC2)n1,4.3,0.957,1.36,.,-35.8,.,.
Cc1ccc(S(=O)(=O)N(C)C)cc1NC(=O)Nc1ccccc1F,-43.4,1.43,1.58,.,-58.1,.,.
O=C1c2c(O)cc(O)cc2O[C@H](c2ccc(O)c(O)c2)[C@H]1O,-5.4,1.05,0.486,.,51.4*,.,59.1*
COc1ccc(NC(=O)Nc2ccc3c(c2)N(C)C(=O)CS3)cc1Cl,-13.2,1.13,1.88,1,-87.6,-0.2,.
O=C(O)c1cc(-c2ccco2)[nH]n1,-5.2,1.05,0.306,1,69.4*,-2.8,68.0*
Cc1ccc(NS(=O)(=O)c2ccc3[nH]c(=O)oc3c2)c(C)c1,5.5,0.945,0.201,.,79.9*,.,85.1*
CCN(CC)S(=O)(=O)c1ccc(C(=O)Nc2cccc(C)c2)cc1,-14.6,1.15,1.14,0.9,-13.6,11.2,.
O=C(Nc1cccc(Cl)c1)Nc1cccc(Cl)c1,-8.8,1.09,2.63*,1.2,-162.7,-16.0,-220.9
CCN(CC)c1ccc(C(=O)OCC(=O)Nc2ccc3[nH]c(=O)[nH]c3c2)cc1,2.3,0.977,0.957,1.3,4.3,-25.2,.
C=CCc1cccc2cc(C(=O)NNC(=O)CC#N)c(=O)oc12,-4.6,1.05,0.548,.,45.2*,.,54.8*
Cc1cc(=O)[nH]c(N/N=C/c2ccc(O)c(O)c2)n1,-26.4,1.26,0.566,.,43.4*,.,45.2*
O=C(NCc1ccco1)c1cc2c(s1)CSC2,5.0,0.95,0.548,1.1,45.2*,-6.5,45.4*
CCN(CC)c1ccc(S(=O)(=O)N2CCOCC2)cc1NC(=O)CNCc1ccccc1,-25.5,1.25,1.11,.,-10.9,.,.
O=C(Nc1ccccc1)Nc1cccc(Cl)c1,-13.3,1.13,2.76*,0.9,-175.8,9.7,-111.4
O=C1CC(=O)N(Cc2cccs2)C(=O)N1,13.6,0.864,0.994,1,0.6,4.4,.
Nc1c(C(=O)Nc2ccccc2F)sc2nc(-c3ccco3)ccc12,8.2,0.918,0.525,0.9,47.5*,14.7,61.0*
C[C@H](NC(=O)NCc1ccc(F)cc1)C(=O)O,-1.0,1.01,0.947,0.9,5.3,7.8,.
SMILES,hIAP inh,hIAP act,mIAP act,bIAP activator,mIAP inh,bIAP inhibitor,mIAP inh conf
O=C(Nc1ccc(Cl)cc1)N[C@@H]1c2c(ccc3ccccc23)OC[C@@H]1CO,-10.6,1.11,13.2*,1.1,i,-11.4,-385.4
COc1ccccc1CNC(=O)CCNS(=O)(=O)c1ccc2[nH]c(=O)oc2c1,0.2,0.998,0.592,.,40.8*,.,74.6*
COC(=O)c1ccc(OC(=O)/C=C/c2ccco2)cc1,-12.2,1.12,0.978,.,2.2,.,.
O=C1/C(=C\c2ccco2)SC(=S)N1C1CCCCC1,14.7,0.853,0.598,.,40.2*,.,51.7*
O=C(CSc1nc2ccccc2o1)N/N=C/c1ccc(O)c(O)c1,26.0,0.74,0.331,.,66.9*,.,74.4*
CC(NC(=O)Nc1ccc(Cl)cc1)c1ccccc1 (configuration not stated),12.0,0.88,3.28*,.,-228.4,.,-110.7
CCc1ccc(CN(C)C(=O)CC2C(=O)NCCN2Cc2ccoc2)cc1 (configuration not stated),3.0,0.97,0.997,1,0.3,-1.4,.
CC1=NN(c2ccccc2)C(=O)/C1=C/N(C)C,6.6,0.934,1.06,.,-6.0,.,.
CC(=O)NN1C(=O)/C(=C\c2ccc(Br)o2)SC1=S,3.0,0.97,0.398,0.9,60.2*,8.5,73.9*
c1coc(CSSCc2ccco2)c1,-1.9,1.02,0.292,.,70.8*,.,75.2*
C[N+](C)(C)C(Cc1ccccc1)C(=O)[O-] (configuration not stated),14.3,0.857,0.527,.,47.3*,.,50.9*
Oc1ccc(/C=N/Nc2cc(N3CCCC3)nc(N3CCCC3)n2)cc1O,-0.1,1,0.322,1,67.8*,-3.1,76.5*
